# Experimental data of several laboratories.
# Compare with care: the assays were run in different laboratories.
# Target: Ephrin type-B receptor 3 (EPHB3, Homo sapiens, UniProt P54753)
# Sequence (P54753 34-998, as in one of the studies): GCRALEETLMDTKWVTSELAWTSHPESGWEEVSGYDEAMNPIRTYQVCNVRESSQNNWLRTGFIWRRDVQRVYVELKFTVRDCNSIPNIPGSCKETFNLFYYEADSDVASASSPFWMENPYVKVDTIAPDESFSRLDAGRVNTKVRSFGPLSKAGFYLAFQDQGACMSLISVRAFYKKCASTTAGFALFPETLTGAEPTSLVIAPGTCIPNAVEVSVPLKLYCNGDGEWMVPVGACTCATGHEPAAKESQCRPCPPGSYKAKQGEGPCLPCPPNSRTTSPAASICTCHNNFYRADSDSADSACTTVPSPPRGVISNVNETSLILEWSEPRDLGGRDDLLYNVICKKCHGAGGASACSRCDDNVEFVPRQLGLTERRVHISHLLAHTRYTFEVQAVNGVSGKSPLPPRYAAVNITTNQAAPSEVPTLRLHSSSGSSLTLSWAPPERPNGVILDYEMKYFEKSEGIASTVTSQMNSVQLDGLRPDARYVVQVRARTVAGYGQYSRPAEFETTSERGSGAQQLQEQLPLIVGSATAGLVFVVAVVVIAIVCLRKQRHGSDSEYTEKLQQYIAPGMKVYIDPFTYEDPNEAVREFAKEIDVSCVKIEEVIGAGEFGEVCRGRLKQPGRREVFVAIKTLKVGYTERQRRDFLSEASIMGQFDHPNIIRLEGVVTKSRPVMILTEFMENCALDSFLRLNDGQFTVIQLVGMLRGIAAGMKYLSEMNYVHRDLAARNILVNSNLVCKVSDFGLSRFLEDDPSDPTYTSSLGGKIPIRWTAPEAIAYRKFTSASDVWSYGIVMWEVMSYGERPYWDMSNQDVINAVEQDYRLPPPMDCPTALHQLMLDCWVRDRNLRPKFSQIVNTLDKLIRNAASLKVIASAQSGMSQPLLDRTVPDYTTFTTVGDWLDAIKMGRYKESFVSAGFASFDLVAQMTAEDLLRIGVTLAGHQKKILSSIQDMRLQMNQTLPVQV
Structure (SMILES),effect on,method,concentration,remaining binding
C[C@H]1CCN(c2nccc(-c3cnn4ncccc34)n2)C1,binding,,1 µM,100%
O=C(O)c1cc(-c2ccc(C3CCNCC3)cc2)c2ccc(-c3ccc(C(F)(F)F)cc3)cc2c1,cell-free assay,competition with immobilised ligand,1 µM,100%
N[C@@H]1CCN(c2nccc(-c3cnn4ncccc34)n2)C1,binding,,1 µM,100%
CCS(=O)(=O)c1cc2cc(C[C@@](O)(CC(C)(C)c3ccc(F)cc3C(N)=O)C(F)(F)F)[nH]c2cn1,cell-free assay,competition with immobilised ligand,1 µM,92%
F[C@@H]1CCN(c2nccc(-c3cnn4ncccc34)n2)C1,binding,,1 µM,77%
C[C@@H](c1cccc(C#N)c1)n1cc(Cl)cc(C(N)=O)c1=N,cell-free assay,competition with immobilised ligand,1 µM,85%
O=C(c1ccc(Nc2nccc(-c3cc4ccccc4s3)n2)cc1)N1CCC(N2CCCC2)CC1,binding,competition with immobilised ligand,1 µM,100%
C[C@@H](c1ccc(-n2cnc3c(N)ncnc32)cc1)N1CCc2nn(C)c(Cc3ccccc3)c2C1=O,binding,competition with immobilised ligand,0.1 µM,90%
O=C(Nc1c[nH]nc1C(=O)NC1CCNCC1)c1cc(F)cc(F)c1,binding,competition with immobilised ligand,1 µM,100%
O=C(c1ccc(Nc2ncc(Cl)c(-c3ccc(Cl)s3)n2)cc1)N1CCC(N2CCCC2)CC1,binding,competition with immobilised ligand,1 µM,88%
CN(C)c1ncc(F)c(-c2cnn3ncccc23)n1,binding,,1 µM,76%
COc1ccc2c(c1)O[C@@H](c1ccc(OC)c(OC)c1)C[C@H]2NC(=O)C1(c2ccc3c(c2)OC(F)(F)O3)CC1,cell-free assay,competition with immobilised ligand,1 µM,90%
CC1CCCN1c1nccc(-c2cnn3ncccc23)n1 (centres unmarked),binding,,1 µM,89%
CNC(=O)[C@@H]1CC[C@@H](n2c(-c3ccc4cnccc4c3)nc3ccc(C(=O)NCc4cccc(C(N)=O)c4)cc32)C1,binding,competition with immobilised ligand,1 µM,100%
CNC(=O)Nc1ccc2c(c1)CC[C@@]21OC(=O)N(CC(=O)N(Cc2ccc(F)cc2)[C@@H](C)C(F)(F)F)C1=O,cell-free assay,competition with immobilised ligand,1 µM,80%
CN(C)c1nccc(-c2cnc3ncccn23)n1,binding,,1 µM,91%
O=C1NC(c2ccccn2)Sc2ccccc21 (centres unmarked),cell-free assay,competition with immobilised ligand,1 µM,80%
C=CC(=O)N1CCC(C(=O)NCC(=O)N2CCN(c3nc(-c4cnc(N)nc4C(F)F)nc(N4CCOCC4)n3)CC2)CC1,binding,competition with immobilised ligand,1 µM,98%
O=C(NCCCN1CCOCC1)c1ccc(Nc2nccc(-c3cc4ccccc4s3)n2)cc1,binding,competition with immobilised ligand,1 µM,93%
c1cncc(-c2cccc(Nc3nccc(NC4CCCCC4)n3)c2)c1,binding,competition with immobilised ligand,10 µM,89%
